pIC50: −log10 of the molar value.
Columns and labels:
[1] = Cmax in female Sprague-Dawley rat at 250 mg/kg, po measured on day 14; format: ADME, organism-based; set-up: dose 250 mg/kg, route oral; conditions: in vivo
How it was run: (§1)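 Sprague–Dawley rats, 5 weeks old at arrival, both sexes. Given the compound by oral gavage once daily for 14 days at 0, 250, 500 or 1000 mg/kg/day, with 0.5% methylcellulose as vehicle. Toxicokinetic parameters were determined on Day 1 and Day 14.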

Canis familiaris [2] = experiment: Toxicity in Beagle dog assessed as testicular effect administered repeated dose level of 1000 mg/kg/day, po administered on days 3, 6 and 8 by hematoxylin and eosin staining-based microscopy; format: organism-based, Canis lupus familiaris; set-up: route oral; conditions: in vivo
How it was run: (§2)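 Dogs received escalating oral doses of 100, 300 and 1000 mg/kg/day over 8 days (Days 3, 6 and 8 for each dose). Vehicle was 0.5% methylcellulose at 5 mL/kg. Two animals were necropsied at termination, and testes were fixed in modified Davidson's fixative, paraffin-embedded, H&E-stained and examined microscopically.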

[3] = AUC (0 to t) in female Sprague-Dawley rat at 1000 mg/kg, po measured on day 1; format: ADME, organism-based; set-up: dose 1000 mg/kg, route oral; conditions: plasma; how it was run: as §1
Canis familiaris [4] = experiment: Toxicity in Beagle dog assessed as testicular effect administered repeated dose level of 300 mg/kg/day, po administered on days 3, 6 and 8 by hematoxylin and eosin staining-based microscopy; format: organism-based, Canis lupus familiaris; set-up: route oral; conditions: in vivo; how it was run: as §2
[5] = AUC (0 to t) in female Sprague-Dawley rat at 250 mg/kg, po measured on day 14; format: ADME, organism-based; set-up: dose 250 mg/kg, route oral; conditions: plasma; how it was run: as §1
[6] = Tmax in female Sprague-Dawley rat at 250 mg/kg, po measured on day 1; format: ADME, organism-based; set-up: dose 250 mg/kg, route oral; conditions: in vivo
How it was run: (§3)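 Sprague–Dawley rats of both sexes, 5 weeks old at arrival, received daily oral gavage at 0, 250, 500 or 1000 mg/kg/day for 14 days. Vehicle was 0.5% methylcellulose at 10 mL/kg. Toxicokinetics were taken on Day 1 and Day 14. Necropsy was by Day 15. Testis was fixed in modified Davidson's fixative, paraffin-sectioned and H&E-stained, with histopathology on control and high-dose groups only.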

[7] = Metabolic stability in mouse liver microsomes assessed as compound remaining after 1 hr relative to control; format: ADME; conditions: read-out: Stability
How it was run: (§4)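 Liver microsomes from mouse, dog or human were incubated with compound for 1 h, and the percentage of compound remaining was determined.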

Cytochrome P450 1A2 = target: T1, Cytochrome P450 1A2 (Homo sapiens, UniProt P05177); experiment: Inhibition of CYP1A2 in human liver microsomes; format: ADME
T1 sequence (P05177 whole entry): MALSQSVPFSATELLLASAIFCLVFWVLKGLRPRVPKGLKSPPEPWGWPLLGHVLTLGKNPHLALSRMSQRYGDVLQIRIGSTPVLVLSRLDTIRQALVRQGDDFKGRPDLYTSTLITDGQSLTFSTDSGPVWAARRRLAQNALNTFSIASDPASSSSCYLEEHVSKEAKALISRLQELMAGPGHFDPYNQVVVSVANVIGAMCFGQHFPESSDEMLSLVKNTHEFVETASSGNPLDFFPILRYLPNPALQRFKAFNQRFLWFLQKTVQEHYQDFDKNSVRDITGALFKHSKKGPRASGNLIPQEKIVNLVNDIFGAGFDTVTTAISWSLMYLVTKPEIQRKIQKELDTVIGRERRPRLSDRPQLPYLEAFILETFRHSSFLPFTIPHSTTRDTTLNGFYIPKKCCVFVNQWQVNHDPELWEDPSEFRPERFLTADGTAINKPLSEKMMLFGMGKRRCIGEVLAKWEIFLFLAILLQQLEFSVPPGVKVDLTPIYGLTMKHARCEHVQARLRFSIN
How it was run: (§5)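 Pooled human liver microsomes at 0.25 mg/mL, each with a CYP-selective substrate and test compound up to 25 µM, preincubated at 37 °C. It is stopped on ice with ice-cold acetonitrile and centrifuged, and the supernatant is analysed by LC–MS/MS.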

[8] = AUC (0 to t) in female Sprague-Dawley rat at 250 mg/kg, po measured on day 1; format: ADME, organism-based; set-up: dose 250 mg/kg, route oral; conditions: plasma; how it was run: as §1
[9] = Tmax in male Sprague-Dawley rat at 1000 mg/kg, po measured on day 14; format: ADME, organism-based; set-up: dose 1000 mg/kg, route oral; conditions: in vivo; how it was run: as §3
[10] = Volume of distribution at steady state in ICR mouse at 3 mg/kg, iv and 10 mg/kg, po; format: ADME, organism-based; conditions: in vivo, read-out: Vdss
How it was run: (§6)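 Male ICR mice and 7-week-old SD rats received a 3 mg/kg iv bolus or a 10 mg/kg oral gavage dose. Plasma was precipitated with 2 volumes of acetonitrile and analysed by HPLC. Parameters came from noncompartmental analysis.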

[11] = AUC (0 to t) in male Sprague-Dawley rat at 250 mg/kg, po measured on day 1; format: ADME, organism-based; set-up: dose 250 mg/kg, route oral; conditions: plasma; how it was run: as §1
[12] = AUC in ICR mouse at 3 mg/kg, iv and 10 mg/kg, po; format: ADME, organism-based; conditions: plasma
How it was run: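 Male ICR mice and 7-week-old SD rats received a 3 mg/kg intravenous bolus or a 10 mg/kg oral gavage dose. Plasma was deproteinized with acetonitrile (2 volumes) and compound measured by HPLC. Parameters came from noncompartmental analysis.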

Canis familiaris [13] = experiment: Toxicity in Beagle dog assessed as testicular effect administered repeated dose level of 100 mg/kg/day, po administered on days 3, 6 and 8 by hematoxylin and eosin staining-based microscopy; format: organism-based, Canis lupus familiaris; set-up: route oral; conditions: in vivo; how it was run: as §2
Mus musculus = experiment: Antidiabetic activity in glucose-treated C57BL/J6 db/db mouse assessed as reduction of glucose AUC at 50 mg/kg, po preincubated for 30 mins followed by glucose challenge measured after 30 to 180 mins by oral glucose tolerance test relative to control; format: functional; set-up: scale not given: the % may be the effect or the level left; conditions: in the assay text read “C57BL/J6 mouse” for “C57BL/J6 db/db mouse”
How it was run: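 Oral glucose tolerance test. Mice: eight-week-old male C57BL/6 or ten-week-old male C57BLKS/J db/db, fasted overnight with water. Compound or 0.5% methylcellulose vehicle given orally, then an oral 2 g/kg glucose challenge 30 min later. Tail-tip blood glucose was read just before and at 30, 60, 90, 120 and 180 min. AUC was calculated from the time–glucose curve; n = 6.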

[14] = Apparent permeability of the compound by PAMPA; format: physicochemical
[15] = Tmax in female Sprague-Dawley rat at 1000 mg/kg, po measured on day 1; format: ADME, organism-based; set-up: dose 1000 mg/kg, route oral; conditions: in vivo; how it was run: as §3
[16] = Cmax in male Sprague-Dawley rat at 1000 mg/kg, po measured on day 1; format: ADME, organism-based; set-up: dose 1000 mg/kg, route oral; conditions: in vivo; how it was run: as §1
[17] = Oral bioavailability in Sprague-Dawley rat at 10 mg/kg; format: ADME, organism-based; conditions: in vivo; how it was run: as §6
[18] = Metabolic stability in human liver microsomes assessed as compound remaining after 1 hr relative to control; format: ADME; conditions: read-out: Stability; how it was run: as §4
Cytochrome P450 2C9 = Cytochrome P450 2C9 (Homo sapiens, UniProt P11712); experiment: Inhibition of CYP2C9 in human liver microsomes; format: ADME; how it was run: as §5
Chain of Cytochrome P450 2C9 (P11712 whole entry): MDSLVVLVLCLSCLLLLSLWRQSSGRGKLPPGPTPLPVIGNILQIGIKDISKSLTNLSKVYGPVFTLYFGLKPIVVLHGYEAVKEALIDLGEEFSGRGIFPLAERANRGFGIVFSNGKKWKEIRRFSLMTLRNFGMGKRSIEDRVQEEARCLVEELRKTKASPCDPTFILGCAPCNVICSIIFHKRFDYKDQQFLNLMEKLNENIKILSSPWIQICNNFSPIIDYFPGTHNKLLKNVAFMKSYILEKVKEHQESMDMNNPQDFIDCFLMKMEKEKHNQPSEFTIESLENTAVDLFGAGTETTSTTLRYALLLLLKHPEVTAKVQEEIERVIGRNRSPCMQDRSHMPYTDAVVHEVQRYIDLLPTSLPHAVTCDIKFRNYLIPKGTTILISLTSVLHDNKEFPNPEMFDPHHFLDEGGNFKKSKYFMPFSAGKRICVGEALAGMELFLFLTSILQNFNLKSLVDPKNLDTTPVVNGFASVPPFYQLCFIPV

Hepatocyte = experiment: Induction of 2-Deoxy-D-[3H]-glucose uptake in rat Hepatocytes using 5.5 mM glucose after 4 hrs by liquid scintillation counting; format: functional
How it was run: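 Rat primary hepatocytes, isolated by collagenase liver perfusion, viability over 85%. Cells attached 36 h on collagen I in MEM with 10% FBS, then serum-starved 12 h. Incubated 4 h in serum-free MEM with 5.5 mM glucose and 2-deoxy-D-[3H]-glucose, with or without compound. Washed in ice-cold PBS, lysed in 0.1 N NaOH, scintillation counted, expressed as % increase over control.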

Cytochrome P450 3A = Cytochrome P450 3A (Homo sapiens, UniProt P08684+P20815+Q9HB55+P24462); experiment: Inhibition of CYP3A in human liver microsomes; format: ADME; how it was run: as §5

COCCOCn1ccc(NC(=O)c2cc(Oc3ccc(S(C)(=O)=O)cc3)cc(-c3ncccc3C)c2)n1
Cmax [1]: 5200 ng/mL
Activity (Canis familiaris [2]): Non-toxic
AUC(0-t) [3]: 29200 ng·h/mL
Activity (Canis familiaris [4]): Non-toxic
AUC(0-t) [5]: 17600 ng·h/mL
Tmax [6]: 3.7 h
remaining at 1 h [7]: > 60%
inhibition (INH) (Cytochrome P450 1A2): Not Active
AUC(0-t) [8]: 13700 ng·h/mL
Tmax [9]: 5 h
Vd [10]: 0.18 L/kg
AUC(0-t) [11]: 13100 ng·h/mL
AUC [12]: 11900 ng·h/mL
Activity (Canis familiaris [13]): Non-toxic
Activity (Mus musculus): 32.3%
Papp [14]: 2.62 ×10⁻⁶ cm/s
Tmax [15]: 2.7 h
Cmax [16]: 4250 ng/mL
bioavailability [17]: 22%
remaining at 1 h [18]: > 60%
pIC50 (Cytochrome P450 2C9): 5.28
fold change (FC) (Hepatocyte): 2.23
inhibition (INH) (Cytochrome P450 3A): Not Active
